Data taken from ChEMBL document CHEMBL1128424, “New orally active serine protease inhibitors” (J Med Chem, 1995).

Experiments:
Chymotrypsinogen A = Chymotrypsinogen A (Bos taurus, UniProt P00766); assay: Concentration required to inhibit enzymatic cleavage of the chromogenic substrate (Suc-Ala-Ala-Pro-Phe-pNA) for chymotrypsin in vitro.
Neutrophil elastase = target: T1, Neutrophil elastase (Homo sapiens, UniProt P08246); assay: Concentration required to inhibit enzymatic cleavage of the chromogenic substrate (MeO-Suc-Ala-Ala-Pro-Val-pNA) for sputum elastase in vitro.
T1 sequence (P08246 whole entry): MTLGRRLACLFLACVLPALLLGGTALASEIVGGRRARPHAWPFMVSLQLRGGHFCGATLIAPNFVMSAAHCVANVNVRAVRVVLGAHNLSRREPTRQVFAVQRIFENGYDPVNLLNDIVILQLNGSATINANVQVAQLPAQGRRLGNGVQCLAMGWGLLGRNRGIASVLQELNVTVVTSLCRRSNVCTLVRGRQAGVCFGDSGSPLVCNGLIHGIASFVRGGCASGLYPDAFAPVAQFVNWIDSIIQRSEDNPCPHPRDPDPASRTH

Plasma kallikrein = Plasma kallikrein (Homo sapiens, UniProt P03952); assay: Concentration required to inhibit enzymatic cleavage of the chromogenic substrate (H-D-Pro-Phe-Arg-pNA) for plasma kallikrein in vitro.
Kallikrein-1 = Kallikrein-1 (Homo sapiens, UniProt P06870); assay: Concentration required to inhibit enzymatic cleavage of the chromogenic substrate (H-D-Val-Leu-Arg-pNA) for pancreatic kallikrein in vitro.
Plasminogen = Plasminogen (Rattus norvegicus, UniProt Q01177); assay: Concentration required to inhibit enzymatic cleavage of the chromogenic substrate (H-D-Val-Leu-Lys-pNA) for plasmin in vitro.
[1] = Concentration required to inhibit enzymatic cleavage of the chromogenic substrate (Suc-Ala-Ala-Ala-AMC) for pancreatic elastase in vitro.; parameters: species or system Homo sapiens
Prothrombin = Prothrombin (Homo sapiens, UniProt P00734); assay: Concentration required to inhibit enzymatic cleavage of the chromogenic substrate (H-D-Phe-Pip-Arg-pNA) thrombin in vitro.
Serine protease 1 = Serine protease 1 (Homo sapiens, UniProt P07477); assay: Concentration required to inhibit enzymatic cleavage of the chromogenic substrate (Boc-Phe-Ser-Arg-AMC) for trypsin in vitro.
Cathepsin G = target: T2, Cathepsin G (Homo sapiens, UniProt P08311); assay: Concentration required to inhibit enzymatic cleavage of the chromogenic substrate (MeO-Suc-Ala-Ala-Pro-Met-pNA) for cathepsin G in vitro.
T2 sequence (P08311 whole entry): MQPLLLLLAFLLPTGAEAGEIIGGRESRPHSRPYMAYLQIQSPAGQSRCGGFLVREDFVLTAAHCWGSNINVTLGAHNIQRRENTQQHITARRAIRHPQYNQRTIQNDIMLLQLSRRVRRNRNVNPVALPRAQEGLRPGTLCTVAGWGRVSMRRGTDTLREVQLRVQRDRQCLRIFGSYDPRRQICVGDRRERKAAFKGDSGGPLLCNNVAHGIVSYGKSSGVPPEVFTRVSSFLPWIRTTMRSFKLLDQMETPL

[2] = Half-life in rat plasma.; assay type: ADME, organism-based
Outline: (§1)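 Compound in MeOH (1 mg/mL stock) incubated with rat or dog plasma, liver homogenate or small intestine homogenate at 37 °C for 120 min; aliquots taken at regular intervals into acetonitrile with 1% methanesulfonic acid at 5 °C, centrifuged 10 000 rpm 1 min, analyzed by HPLC to give hydrolysis half-life (min) and products.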

[3] = Half-life in rat liver homogenate.; assay type: ADME, organism-based; outline: as §1
[4] = Half-life in dog liver homogenate.; assay type: ADME, organism-based, Canis lupus familiaris; outline: as §1
[5] = Half-life in dog plasma.; assay type: ADME, organism-based, Canis lupus familiaris; outline: as §1
[6] = Half-life in dog small intestine homogenate.; assay type: ADME, organism-based, Canis lupus familiaris; outline: as §1
[7] = Half-life in rat small intestine homogenate.; assay type: ADME, organism-based; outline: as §1
[8] = Area under the plasma concentration was determined in fasted Beagle dogs after peroral administration of 100 mg/kg; assay type: ADME, organism-based, Canis lupus familiaris; parameters: dose 100 mg/kg, route oral; details: dog, po
Outline: (§2)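 Fasted beagle dogs dosed orally; plasma (0.2 mL) deproteinized with acetonitrile containing 1% methanesulfonic acid at 5 °C, centrifuged 10 min at 3000 rpm at 5 °C, analyzed by HPLC with n-propyl or iso-amyl 4-hydroxybenzoate as internal standard.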

[9] = Area under the plasma concentration was determined in fasted Beagle dogs after peroral administration of 20 mg/kg; assay type: ADME, organism-based, Canis lupus familiaris; parameters: dose 20 mg/kg, route oral; details: dog, po; outline: as §2

Plasminogen, sequence (Q01177 97-581 limits assumed): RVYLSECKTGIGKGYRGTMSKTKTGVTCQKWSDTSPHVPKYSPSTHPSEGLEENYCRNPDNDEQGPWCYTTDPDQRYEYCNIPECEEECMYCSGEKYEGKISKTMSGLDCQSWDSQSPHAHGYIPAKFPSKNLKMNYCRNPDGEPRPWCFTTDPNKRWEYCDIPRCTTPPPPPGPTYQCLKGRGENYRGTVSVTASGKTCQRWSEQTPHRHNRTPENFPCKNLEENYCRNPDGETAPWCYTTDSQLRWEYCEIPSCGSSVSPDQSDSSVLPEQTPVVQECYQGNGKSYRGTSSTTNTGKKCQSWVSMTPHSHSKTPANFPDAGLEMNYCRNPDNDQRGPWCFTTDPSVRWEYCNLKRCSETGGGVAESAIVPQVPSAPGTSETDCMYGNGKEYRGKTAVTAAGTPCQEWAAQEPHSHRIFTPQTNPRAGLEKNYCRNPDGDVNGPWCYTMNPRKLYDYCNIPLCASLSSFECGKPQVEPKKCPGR
Plasminogen, sequence (Q01177 582-812 limits assumed): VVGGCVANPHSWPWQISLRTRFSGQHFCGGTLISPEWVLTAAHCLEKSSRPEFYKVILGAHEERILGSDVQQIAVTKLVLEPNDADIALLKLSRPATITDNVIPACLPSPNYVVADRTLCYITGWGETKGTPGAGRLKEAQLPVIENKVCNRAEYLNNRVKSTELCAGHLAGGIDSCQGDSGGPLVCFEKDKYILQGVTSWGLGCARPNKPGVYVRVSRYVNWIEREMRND
Serine protease 1, sequence (P07477 whole entry): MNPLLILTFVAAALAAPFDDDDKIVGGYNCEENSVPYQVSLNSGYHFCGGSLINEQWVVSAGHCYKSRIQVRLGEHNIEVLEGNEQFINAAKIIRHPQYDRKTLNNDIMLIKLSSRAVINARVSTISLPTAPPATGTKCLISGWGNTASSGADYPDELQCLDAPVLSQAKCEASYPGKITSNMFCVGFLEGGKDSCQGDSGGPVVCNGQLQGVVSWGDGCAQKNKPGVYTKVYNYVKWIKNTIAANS
Kallikrein-1, sequence (P06870 whole entry): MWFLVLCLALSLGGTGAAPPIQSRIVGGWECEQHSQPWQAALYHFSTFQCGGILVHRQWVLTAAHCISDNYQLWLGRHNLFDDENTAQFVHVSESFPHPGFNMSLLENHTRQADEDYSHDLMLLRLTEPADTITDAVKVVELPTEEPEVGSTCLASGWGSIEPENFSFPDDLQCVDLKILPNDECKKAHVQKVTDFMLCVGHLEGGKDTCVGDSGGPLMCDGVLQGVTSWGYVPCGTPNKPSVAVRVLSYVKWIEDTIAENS
Plasma kallikrein, sequence (P03952 whole entry, looked up): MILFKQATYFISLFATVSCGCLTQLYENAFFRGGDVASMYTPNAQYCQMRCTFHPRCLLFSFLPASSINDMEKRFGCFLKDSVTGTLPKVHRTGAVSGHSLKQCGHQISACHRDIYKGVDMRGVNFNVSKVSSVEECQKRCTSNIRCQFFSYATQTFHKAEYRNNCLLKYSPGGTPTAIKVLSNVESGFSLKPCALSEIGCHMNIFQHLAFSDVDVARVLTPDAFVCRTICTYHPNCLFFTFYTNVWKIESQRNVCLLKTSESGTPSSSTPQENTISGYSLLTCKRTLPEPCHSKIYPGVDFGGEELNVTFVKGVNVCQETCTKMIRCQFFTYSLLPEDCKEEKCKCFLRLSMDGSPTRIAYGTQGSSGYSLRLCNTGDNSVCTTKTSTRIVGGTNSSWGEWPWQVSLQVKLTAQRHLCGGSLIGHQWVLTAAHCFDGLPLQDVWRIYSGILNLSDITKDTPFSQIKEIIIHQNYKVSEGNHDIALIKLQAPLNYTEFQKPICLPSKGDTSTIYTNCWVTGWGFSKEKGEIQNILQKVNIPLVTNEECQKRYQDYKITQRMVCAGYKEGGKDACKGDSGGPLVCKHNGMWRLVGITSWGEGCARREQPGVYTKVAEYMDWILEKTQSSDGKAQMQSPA

IC50 (Chymotrypsinogen A) [µM]	IC50 (Neutrophil elastase) [µM]	IC50 (Plasma kallikrein) [nM]	IC50 (Kallikrein-1) [µM]	IC50 (Plasminogen) [nM]	IC50 [1] [µM]	IC50 (Prothrombin) [µM]	IC50 (Serine protease 1) [nM]	IC50 (Cathepsin G) [µM]	half-life [2] [min]	half-life [3] [min]	half-life [4] [min]	half-life [5] [min]	half-life [6] [min]	half-life [7] [min]	AUC [8] [ng·h/mL]	AUC [9] [ng·h/mL]	Compound
> 100	> 100	2320	> 100	12500	> 100	108	55	> 100									N=C(N)Nc1ccc(C(=O)Oc2ccc(CC(=O)O)cc2)cc1
> 100	> 100	190	15.7	873	> 100	3.66	11.2	> 100	< 1	< 1	< 1	25	> 60	11			C=CCN(CC(=O)OCC)C(=O)/C(C)=C/c1ccc(C(=O)Oc2ccc(C(=N)N)cc2)cc1.CS(=O)(=O)O
> 100	> 100	96.5	> 100	1830	> 100	35	4.13	> 100	> 60	> 60	> 60	15	> 60	> 60	27000	5230	C=CCN(CC(=O)O)C(=O)/C(C)=C/c1ccc(C(=O)Oc2ccc(C(=N)N)cc2)cc1.CS(=O)(=O)O
> 100	> 100	1480	34.1	2620	> 100		50.6	> 100								1820	CN(C)C(=O)COC(=O)Cc1ccc(OC(=O)c2ccc(NC(=N)N)cc2)cc1.CS(=O)(=O)O [CAMOSTAT MESILATE]
